In ChEMBL document CHEMBL3259739, “Synthesis and structure-activity relationship of trisubstituted thiazoles as Cdc7 kinase inhibitors” (Eur J Med Chem, 2014):
Activity calls are given as the source filed them. The rule behind the calls is not given here.

How the values were obtained:
[1] = Apparent permeability of the compound in pig LLC-PK1 cells; format: ADME, cell-based, Sus scrofa
[2] = target: T1, CDC7/DBF4 (Cell division cycle 7-related protein kinase/Activator of S phase kinase) (Homo sapiens, UniProt O00311); assay: Inhibition of Cdc7/Dbf4 (unknown origin) using 0.375 uM of ATP as substrate by AlphaScreen assay; format: protein-complex assay
In short: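 Mechanism-of-action AlphaScreen run with 6 nM Cdc7/Dbf4 and 10 nM biotinylated MCM2 substrate. […] Reaction time was 2 h. Phospho-Ser53 MCM2 was read by antibody-bound acceptor beads with streptavidin donor beads. Rates and Ki were fitted to a competitive inhibition model.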

[3] = target: T1, CDC7/DBF4 (Cell division cycle 7-related protein kinase/Activator of S phase kinase); assay: Inhibition of Cdc7/Dbf4 (unknown origin) using 9 uM of ATP as substrate by AlphaScreen assay; format: protein-complex assay
[4] = target: T1, CDC7/DBF4 (Cell division cycle 7-related protein kinase/Activator of S phase kinase); assay: Inhibition of Cdc7/Dbf4 (unknown origin) using 0.012 uM of ATP as substrate by AlphaScreen assay; format: protein-complex assay
In short: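 AlphaScreen with 6 nM Cdc7/Dbf4 and 10 nM biotinylated His/avitag MCM2 (aa1-467) substrate. Phospho-Ser53 MCM2 detected with antibody-bound Protein A acceptor and streptavidin donor beads. Rates fitted by Michaelis–Menten and double-reciprocal plots.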

[5] = target: T1, CDC7/DBF4 (Cell division cycle 7-related protein kinase/Activator of S phase kinase); assay: Inhibition of Cdc7/Dbf4 (unknown origin) using 0.333 uM of ATP as substrate by AlphaScreen assay; format: protein-complex assay
HCT-116 = assay: Cell cycle arrest in human HCT116 cells assessed as DNA accumulation at S/G2/M phase at 0.31 to 10 uM after 3 days using propidium iodide/RNase staining by flow cytometry; format: functional, cell-based
In short: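 HCT-116 cells exposed to inhibitor for 3 d at the indicated concentrations. Cells harvested with Cell Stripper buffer, fixed in 70% ethanol, stained with propidium iodide/RNase, and DNA content analysed by flow cytometry.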

Mus musculus = assay: Inhibition of Cdc7/Dbf4 in NCR nude mouse xenografted with human HCT116 cells assessed as reduction of phosphorylated MCM2 level in tumor at 50 mg/kg, iv after 16 hrs; format: functional, organism-based; set-up: dose 50 mg/kg; conditions: HCT-116
In short: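 Female athymic NCR/nu mice, 4–6 weeks old, bearing subcutaneous HCT-116 xenografts (5 × 10^6 cells in Matrigel) grown to about 250 mm3. Single iv dose formulated in 20% HPbCD, 1% HPMC, 1% PluronicF68, pH7 at 10 mg/ml; three mice per group. Tumors were homogenized in Tris lysis buffer with protease and phosphatase inhibitors. MSD capture with total MCM2 antibody, then phospho-Ser53 or total MCM2 detection by chemiluminescence; inhibition taken from the phospho/total ratio.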

T1 sequence (Q9UBU7 whole entry): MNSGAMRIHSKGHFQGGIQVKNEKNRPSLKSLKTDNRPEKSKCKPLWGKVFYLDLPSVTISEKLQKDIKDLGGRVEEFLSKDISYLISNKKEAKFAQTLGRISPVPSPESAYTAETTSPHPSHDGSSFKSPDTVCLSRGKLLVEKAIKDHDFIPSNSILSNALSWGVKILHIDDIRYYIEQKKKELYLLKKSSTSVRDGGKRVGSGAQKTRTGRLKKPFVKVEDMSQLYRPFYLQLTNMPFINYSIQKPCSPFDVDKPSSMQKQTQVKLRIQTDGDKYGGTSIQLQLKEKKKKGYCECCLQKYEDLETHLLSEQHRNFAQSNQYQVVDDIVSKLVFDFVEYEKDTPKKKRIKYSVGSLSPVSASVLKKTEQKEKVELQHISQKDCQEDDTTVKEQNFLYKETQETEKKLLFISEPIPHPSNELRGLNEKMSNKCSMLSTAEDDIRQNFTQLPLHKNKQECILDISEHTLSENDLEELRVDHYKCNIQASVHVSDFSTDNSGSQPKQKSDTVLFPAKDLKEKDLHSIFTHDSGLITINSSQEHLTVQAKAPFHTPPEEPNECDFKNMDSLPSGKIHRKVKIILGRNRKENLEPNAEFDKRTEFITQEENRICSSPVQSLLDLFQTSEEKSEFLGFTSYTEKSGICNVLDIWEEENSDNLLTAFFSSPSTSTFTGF
T1 sequence (O00311 whole entry): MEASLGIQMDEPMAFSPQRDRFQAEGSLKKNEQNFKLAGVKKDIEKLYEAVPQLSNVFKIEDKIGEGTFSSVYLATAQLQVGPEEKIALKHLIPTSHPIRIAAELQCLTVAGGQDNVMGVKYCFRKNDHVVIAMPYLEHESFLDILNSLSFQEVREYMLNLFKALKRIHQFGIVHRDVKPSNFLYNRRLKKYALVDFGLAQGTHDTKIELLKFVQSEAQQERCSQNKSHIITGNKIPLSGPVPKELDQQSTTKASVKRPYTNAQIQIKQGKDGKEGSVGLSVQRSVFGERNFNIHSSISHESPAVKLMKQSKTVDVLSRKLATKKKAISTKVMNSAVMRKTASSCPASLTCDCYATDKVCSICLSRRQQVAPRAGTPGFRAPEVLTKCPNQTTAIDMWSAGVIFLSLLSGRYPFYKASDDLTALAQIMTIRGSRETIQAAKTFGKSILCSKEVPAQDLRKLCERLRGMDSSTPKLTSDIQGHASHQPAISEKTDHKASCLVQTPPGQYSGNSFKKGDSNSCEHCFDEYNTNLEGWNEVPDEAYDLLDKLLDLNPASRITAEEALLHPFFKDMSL

Papp [1] [×10⁻⁶ cm/s] | IC50 [2] [nM] | Structure (SMILES) | IC50 [3] [nM] | IC50 [4] [nM] | IC50 [5] [nM] | Activity (HCT-116) | inhibition (Mus musculus)
≥ 8.9 | 546 | CCOC(=O)c1sc(-c2ccncc2)nc1O |  |  |  |  | 
 |  | NC(=O)c1sc(-c2ccnc(N)n2)nc1-c1ccc(Cl)cc1Cl | 18 | 17 | 20 | Active | inactive
